Usually Vmax stands for the rate approached at saturating substrate. For orientation: Km means the substrate concentration at which the rate is half of its maximum. Broadly, the half-life is the time needed for the level to fall by half in the phase considered. As a reminder, the EC50 is the concentration needed to bring the measured effect to its halfway point. A lower EC50 goes with a more potent agent.

The species entered for one data set is Bos taurus. Description: Kinetic parameter Vmax value for Bovine spleen NTPDase1 hydrolysis. It is filed as ADME. The note with it: cattle. The essentials:
(§1)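 Semipurified bovine spleen particulate NTPDase1 (about 1 μg protein), preincubated 3 min at 37 °C in 8 mM CaCl2, 5 mM tetramisole, 50 mM imidazole, 50 mM Tris pH 7.5. The reaction was started with substrate at 10–100 μM and stopped after 7 min with malachite green to read Pi release. Apparent Km and Vmax came from a Woolf–Augustinson–Hofstee plot; assays were run in triplicate.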

In the next data set the test system is NTPDase1. Description: Kinetic parameter Km value for Bovine spleen NTPDase1 hydrolysis. It is filed as ADME, Bos taurus. The conditions noted are these: cattle. The method, boiled down: as §1
The nature of data set [1]: Hydrolysis rate constant was determined. It is filed as ADME. The method, boiled down:
(§2)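 ³¹P NMR follow-up of hydrolysis at 37 °C. At pH 7.4 the diastereoisomeric mixture (tetrasodium salt) was held in Tris-HCl buffer and recorded for 3 weeks at 1–3 day intervals; hydrolysis came from Pγ (−7.5 ppm) versus inorganic phosphate (1.7 ppm) integrals. At pH 1.4 the sample was in KCl/HCl buffer with D2O, recorded for 17 h every 0.5 h; Pβ intensity versus time was fit to pseudo-first-order kinetics.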

Data set [2] is described as follows: Half life was determined. The format is ADME. The essentials: as §2
For a further data set, the target named is P2Y purinoceptor 1 (Rattus norvegicus, UniProt P49651). Put plainly: Agonists activity was evaluated by release of [Ca2+] release of HEK 293 cells stably transfected with rat-brain P2Y purinoceptor 1 (P2Y1-R). It is filed as functional, cell-based, HEK293. The essentials: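 HEK293 cells stably expressing rat brain P2Y1 receptor, grown on coverslips, loaded 30 min with 2 μM Fura 2-AM in HEPES-buffered saline pH 7.4. Continuous superfusion with 35 °C HBS containing varying nucleotide concentrations. Single-cell fluorescence at 340/380 nm excitation, 500 nm emission. EC50 from concentration–response of ΔF340/F380, averaged over 60–100 cells; at least three separate experiments; ATP as reference.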

A further data set is described as follows: Half life was determined. The note with it: pH 1.4, 37 °C.

P2Y purinoceptor 1, sequence (P49651 whole entry, the tested form may be a part): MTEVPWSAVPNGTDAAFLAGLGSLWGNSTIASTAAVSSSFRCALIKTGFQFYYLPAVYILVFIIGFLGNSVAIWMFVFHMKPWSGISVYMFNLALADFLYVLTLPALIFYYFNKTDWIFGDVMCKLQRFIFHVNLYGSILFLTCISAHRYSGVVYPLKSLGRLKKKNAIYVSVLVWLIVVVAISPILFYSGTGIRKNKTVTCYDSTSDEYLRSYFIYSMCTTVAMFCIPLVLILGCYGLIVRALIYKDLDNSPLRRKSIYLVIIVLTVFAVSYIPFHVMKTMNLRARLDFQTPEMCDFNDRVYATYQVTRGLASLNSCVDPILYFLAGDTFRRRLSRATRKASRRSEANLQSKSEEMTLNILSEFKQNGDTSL

In the case of `Nc1nc(Cl)nc2c1ncn2[C@@H]1O[C@H](COP(=O)([O-])OP(=O)([O-])OP(=O)([O-])[O-])[C@@H](O)[C@H]1O.[Na+].[Na+].[Na+].[Na+]`, the Vmax in the data set listed under Bos taurus was determined as 1.9 µmol/min/mg. In addition, the Km in the data set on NTPDase1 amounted to 12.9 µM.

In data set [1], `[BH3-]P(=O)(OC[C@H]1O[C@@H](n2cnc3c(N)nc(Cl)nc32)[C@H](O)[C@@H]1O)OP(=O)([O-])OP(=O)([O-])[O-].[Na+].[Na+].[Na+].[Na+]` (stereo partly drawn) displayed a Hydrolysis rate constant of 7.2e-05 s⁻¹. The maximum rate (Vmax) in the data set listed under Bos taurus worked out at 0.88 µmol/min/mg. Besides, the half-life in data set [2] was found to be 2.7 h. Also, the Km with NTPDase1 was 7.2 µM.

For the molecule `Nc1ncnc2c1ncn2[C@@H]1O[C@H](COP(=O)([O-])OP(=O)([O-])OP(=O)([O-])[O-])[C@@H](O)[C@H]1O.[Na+].[Na+].[Na+].[Na+]`, the Vmax in the data set filed under Bos taurus turned out to be 2.4 µmol/min/mg. For the same molecule, the Michaelis-Menten constant (Km) in the data set with NTPDase1 came to 15.9 µM.

Regarding `CSc1nc(N)c2ncn([C@@H]3O[C@H](COP(=O)([O-])OP(=O)([O-])OP(=O)([O-])[O-])[C@@H](O)[C@H]3O)c2n1.[Na+].[Na+].[Na+].[Na+]`, the Vmax in the data set filed under Bos taurus worked out at 1.9 µmol/min/mg. The EC50 on P2Y purinoceptor 1 is 1 nM. In addition, the Km in the data set on NTPDase1 worked out at 62 µM.

For `[BH3-]P(=O)(OC[C@H]1O[C@@H](n2cnc3c(N)ncnc32)[C@H](O)[C@@H]1O)OP(=O)([O-])OP(=O)([O-])[O-].[Na+].[Na+].[Na+].[Na+]` (stereo partly drawn), the Vmax in the data set filed under Bos taurus amounted to 0.78 µmol/min/mg. On P2Y purinoceptor 1, this molecule registered a half-maximal effective concentration (EC50) of 200 nM. In the data set on NTPDase1, the Km was 13.8 µM.

For the molecule `[BH3-]P(=O)(OC[C@H]1O[C@@H](n2cnc3c(N)nc(SC)nc32)[C@H](O)[C@@H]1O)OP(=O)([O-])OP(=O)([O-])[O-].[Na+].[Na+].[Na+].[Na+]` (stereo partly drawn), the Vmax in the data set listed under Bos taurus amounted to 0.89 µmol/min/mg. This molecule had a half-life in the data set “Half life was determined” of 5.9 h. This molecule also returned an EC50 at P2Y purinoceptor 1 of 2.6 nM. Also, in the data set on NTPDase1, the Km is 17.4 µM.
